In ChEMBL document CHEMBL1150393, “Evaluation of radiolabeled (hetero)aromatic analogues of N-(2-diethylaminoethyl)-4-iodobenzamide for imaging and targeted radionuclide therapy of melanoma” (J Med Chem, 2008):
Each block holds one compound with its values, some of them ahead of it.

Experiments:
Format in all cases: ADME, organism-based
Conditions in all cases: in vivo
[1] = Biodistribution in gall bladder of C57BL/6 mouse bearing mouse B16-F0 cells at 0.74 to 0.92 MBq, iv after 1 hr
Method in brief: (§1)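 Male C57BL6 mice with s.c. left-flank B16-F0 melanoma (5 × 10⁵ cells in PBS). Two mice per time point frozen in liquid nitrogen after CO₂ sacrifice. Eight 40 µm whole-body cryosections per mouse read by multiwire proportional counter. cpm/mm² converted to kBq/g and expressed as %ID/g.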

[2] = Biodistribution in glandula seminalis of C57BL/6 mouse bearing mouse B16-F0 cells at 0.74 to 0.92 MBq, iv after 3 hrs; method in brief: as §1
[3] = Biodistribution in glandula seminalis of C57BL/6 mouse bearing mouse B16-F0 cells at 0.74 to 0.92 MBq, iv after 6 hrs; method in brief: as §1
[4] = Biodistribution in gall bladder of C57BL/6 mouse bearing mouse B16-F0 cells at 0.74 to 0.92 MBq, iv after 3 hrs; method in brief: as §1
[5] = Biodistribution in glandula seminalis of C57BL/6 mouse bearing mouse B16-F0 cells at 0.74 to 0.92 MBq, iv after 1 hr; method in brief: as §1
Brain [6] = experiment: Biodistribution in brain of C57BL/6 mouse bearing mouse B16-F0 cells at 0.74 to 0.92 MBq, iv after 24 hrs; method in brief: as §1
Brain [7] = experiment: Biodistribution in brain of C57BL/6 mouse bearing mouse B16-F0 cells at 0.74 to 0.92 MBq, iv after 72 hrs; method in brief: as §1
[8] = Ratio of drug level in tumor to brain of C57BL/6 mouse bearing mouse B16-F0 cells at 0.74 to 0.92 MBq, iv after 24 hrs
Method in brief: (§2)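 Tumour and organ radioactive concentrations came from whole-body cryosection counting (40 µm slices, eight per mouse, two mice per time) after tail-vein injection of the [¹²⁵I]-labelled compound (0.1 µmol) into male C57BL6 mice bearing s.c. B16-F0 melanoma. Each value is the ratio of the tumour concentration to the organ concentration.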

[9] = Ratio of drug level in tumor to brain of C57BL/6 mouse bearing mouse B16-F0 cells at 0.74 to 0.92 MBq, iv after 72 hrs; method in brief: as §2
[10] = Biodistribution in intestinal content of C57BL/6 mouse bearing mouse B16-F0 cells at 0.74 to 0.92 MBq, iv after 72 hrs; method in brief: as §1
[11] = Ratio of drug level in tumor to liver of C57BL/6 mouse bearing mouse B16-F0 cells at 0.74 to 0.92 MBq, iv after 72 hrs; method in brief: as §2
Pancreas = experiment: Biodistribution in pancreas of C57BL/6 mouse bearing mouse B16-F0 cells at 0.74 to 0.92 MBq, iv after 24 hrs; method in brief: as §1
Kidney = experiment: Biodistribution in kidney of C57BL/6 mouse bearing mouse B16-F0 cells at 0.74 to 0.92 MBq, iv after 72 hrs; method in brief: as §1
Muscle tissue = experiment: Biodistribution in muscle of C57BL/6 mouse bearing mouse B16-F0 cells at 0.74 to 0.92 MBq, iv after 24 hrs; method in brief: as §1
Bone marrow = experiment: Biodistribution in bone marrow of C57BL/6 mouse bearing mouse B16-F0 cells at 0.74 to 0.92 MBq, iv after 1 hr; method in brief: as §1

SMILES: CCN(CC)CCNC(=O)c1ccc([125I])nc1.Cl.Cl
Drug uptake [1]: 8.68 % ID/g | Drug uptake [2]: 3.78 % ID/g | Drug uptake [3]: 3.55 % ID/g | Drug uptake [4]: 6.78 % ID/g | Drug uptake [5]: 6.79 % ID/g

SMILES: CCN(CC)CCNC(=O)c1c[nH]c2ccc([125I])cc2c1=O.Cl.Cl
Drug uptake (Brain [6]): 0.04 % ID/g | Drug uptake (Brain [7]): 0.1 % ID/g | Ratio [8]: 68.5 | Ratio [9]: 23.5 | Drug uptake [10]: 0.7 % ID/g

SMILES: CCN(CC)CCNC(=O)c1cc2cc([125I])ccc2[nH]1.Cl
Ratio [11]: 1.38 | Drug uptake (Pancreas): 0.09 % ID/g | Drug uptake (Kidney): 0.71 % ID/g | Drug uptake (Muscle tissue): 0.19 % ID/g

SMILES: CCN(CC)CCNC(=O)c1cnc2cc([125I])ccc2n1.Cl.Cl
Drug uptake (Bone marrow): 4.58 % ID/g

Second part, the compound after the results:

Drug uptake [4]: 41.51 % ID/g
SMILES: CCN(CC)CCNC(=O)c1ccc2cncc([125I])c2n1.Cl.Cl

Ratio [11]: 7.26
SMILES: CCN(CC)CCNC(=O)c1ccc2cc([125I])ccc2n1.Cl.Cl
